{
  "source": "paper PMC4011915",
  "about": "(mAbs, 2014)",
  "molecules": {"B1": {"name": "full-length: 3xFLAG-tagged human aldolase C aa 1-364, 43 kDa (protein, UniProt P09972 1-364, looked up)", "chain": "MPHSYPALSAEQKKELSDIALRIVAPGKGILAADESVGSMAKRLSQIGVENTEENRRLYRQVLFSADDRVKKCIGGVIFFHETLYQKDDNGVPFVRTIQDKGIVVGIKVDKGVVPLAGTDGETTTQGLDGLSERCAQYKKDGADFAKWRCVLKISERTPSALAILENANVLARYASICQQNGIVPIVEPEILPDGDHDLKRCQYVTEKVLAAVYKALSDHHVYLEGTLLKPNMVTPGHACPIKYTPEEIAMATVTALRRTVPPAVPGVTFLSGGQSEEEASFNLNAINRCPLPRPWALTFSYGRALQASALNAWRGQRDNAGAATEEFIKRAEVNGLAAQGKYEGSGEDGGAAAQSLYIANHAY", "modifications": "full-length 3xFLAG tag"}, "B2": {"name": "Clone 1: 3xFLAG-tagged human aldolase C aa 1-210, 26 kDa (protein, UniProt P09972 1-210, looked up, fragment)", "chain": "MPHSYPALSAEQKKELSDIALRIVAPGKGILAADESVGSMAKRLSQIGVENTEENRRLYRQVLFSADDRVKKCIGGVIFFHETLYQKDDNGVPFVRTIQDKGIVVGIKVDKGVVPLAGTDGETTTQGLDGLSERCAQYKKDGADFAKWRCVLKISERTPSALAILENANVLARYASICQQNGIVPIVEPEILPDGDHDLKRCQYVTEKVL", "modifications": "3xFLAG tag"}, "B3": {"name": "Clone 2: 3xFLAG-tagged human aldolase C aa 101-300, 25 kDa (protein, UniProt P09972 101-300, looked up, fragment)", "chain": "KGIVVGIKVDKGVVPLAGTDGETTTQGLDGLSERCAQYKKDGADFAKWRCVLKISERTPSALAILENANVLARYASICQQNGIVPIVEPEILPDGDHDLKRCQYVTEKVLAAVYKALSDHHVYLEGTLLKPNMVTPGHACPIKYTPEEIAMATVTALRRTVPPAVPGVTFLSGGQSEEEASFNLNAINRCPLPRPWALTF", "modifications": "3xFLAG tag"}, "B4": {"name": "Clone 1A: 3xFLAG-tagged human aldolase C aa 1-100, 15 kDa (protein, UniProt P09972 1-100, looked up, fragment)", "chain": "MPHSYPALSAEQKKELSDIALRIVAPGKGILAADESVGSMAKRLSQIGVENTEENRRLYRQVLFSADDRVKKCIGGVIFFHETLYQKDDNGVPFVRTIQD", "modifications": "3xFLAG tag"}, "B5": {"name": "Clone 1B: 3xFLAG-tagged human aldolase C aa 101-210, 16 kDa (protein, UniProt P09972 101-210, looked up, fragment)", "chain": "KGIVVGIKVDKGVVPLAGTDGETTTQGLDGLSERCAQYKKDGADFAKWRCVLKISERTPSALAILENANVLARYASICQQNGIVPIVEPEILPDGDHDLKRCQYVTEKVL", "modifications": "3xFLAG tag"}},
  "data": [
    {"system": "9F mAb", "assay": "Immunoblot of 3xFLAG-tagged aldolase C fragments in Neuro2a lysates with 9F mAb", "format": "binding, mouse", "conditions": "Neuro2a total protein lysates; 15% SDS-PAGE; 9F 1:1000; ECL", "how_it_was_run": "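Neuro2a cells were plated without antibiotics to reach 70–90% confluence, transfected with lipofectamine 2000, given fresh medium at 6h and grown 48h at 37 °C. Lysis was 30 min on ice in 50mM Tris-HCl pH 7.5, 150mM NaCl, 0.1% Triton X-100 and 0.5 mM PMSF, cleared at 16000xg. Blots went onto nitrocellulose, blocked 1h in 5% milk/T-PBS. Primary 1h RT or overnight 4 °C; HRP anti-mouse 1:5000, 45min. α-tubulin loading control.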", "values": [
      {"molecule": "B1", "recognition of 3xFLAG-tagged aldolase C fragment by 9F mAb": "recognized"},
      {"molecule": "B2", "recognition of 3xFLAG-tagged aldolase C fragment by 9F mAb": "recognized"},
      {"molecule": "B3", "recognition of 3xFLAG-tagged aldolase C fragment by 9F mAb": "absence of ECL signal"},
      {"molecule": "B4", "recognition of 3xFLAG-tagged aldolase C fragment by 9F mAb": "detected"},
      {"molecule": "B5", "recognition of 3xFLAG-tagged aldolase C fragment by 9F mAb": "detected Clone 1A (15kDa) but not Clone 1B"}
    ]}
  ]
}
